Results as given in ChEMBL document CHEMBL3286182, “4-aminoquinolone piperidine amides: noncovalent inhibitors of DprE1 with long residence time and potent antimycobacterial activity” (J Med Chem, 2014).
In brackets after ≈: the same amount, converted by molar mass. Activity calls are given as the source filed them. No cut-off for these calls is given here.

How the values were obtained:
Cytochrome P450 2D6 = Cytochrome P450 2D6 (Homo sapiens, UniProt P10635); assay: Inhibition of CYP2D6 (unknown origin); type: ADME
Chain of Cytochrome P450 2D6 (P10635 whole entry, canonical isoform): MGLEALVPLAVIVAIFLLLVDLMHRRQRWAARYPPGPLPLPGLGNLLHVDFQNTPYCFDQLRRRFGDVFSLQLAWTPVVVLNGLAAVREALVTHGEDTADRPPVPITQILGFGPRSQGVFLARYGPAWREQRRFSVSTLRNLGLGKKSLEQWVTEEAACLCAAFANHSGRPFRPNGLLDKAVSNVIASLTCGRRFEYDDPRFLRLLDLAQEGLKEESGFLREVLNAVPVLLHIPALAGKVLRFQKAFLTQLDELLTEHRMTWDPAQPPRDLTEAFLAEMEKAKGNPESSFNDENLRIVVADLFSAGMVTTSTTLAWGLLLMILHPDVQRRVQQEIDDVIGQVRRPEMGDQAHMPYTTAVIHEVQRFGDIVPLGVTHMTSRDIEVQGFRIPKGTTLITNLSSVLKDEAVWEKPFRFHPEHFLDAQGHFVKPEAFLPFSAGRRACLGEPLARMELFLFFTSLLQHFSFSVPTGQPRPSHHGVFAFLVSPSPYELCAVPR
Summary of the method: (§1)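 CYP inhibition IC50 measured on isoforms CYP3A4, CYP2D6, CYP2C9, CYP2C19 and CYP1A2.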

[1] = molecular target: Voltage-gated inwardly rectifying potassium channel KCNH2 (Homo sapiens, UniProt Q12809); assay: Inhibition of human ERG by medium-throughput electrophysiology
Chain of Voltage-gated inwardly rectifying potassium channel KCNH2 (Q12809 whole entry): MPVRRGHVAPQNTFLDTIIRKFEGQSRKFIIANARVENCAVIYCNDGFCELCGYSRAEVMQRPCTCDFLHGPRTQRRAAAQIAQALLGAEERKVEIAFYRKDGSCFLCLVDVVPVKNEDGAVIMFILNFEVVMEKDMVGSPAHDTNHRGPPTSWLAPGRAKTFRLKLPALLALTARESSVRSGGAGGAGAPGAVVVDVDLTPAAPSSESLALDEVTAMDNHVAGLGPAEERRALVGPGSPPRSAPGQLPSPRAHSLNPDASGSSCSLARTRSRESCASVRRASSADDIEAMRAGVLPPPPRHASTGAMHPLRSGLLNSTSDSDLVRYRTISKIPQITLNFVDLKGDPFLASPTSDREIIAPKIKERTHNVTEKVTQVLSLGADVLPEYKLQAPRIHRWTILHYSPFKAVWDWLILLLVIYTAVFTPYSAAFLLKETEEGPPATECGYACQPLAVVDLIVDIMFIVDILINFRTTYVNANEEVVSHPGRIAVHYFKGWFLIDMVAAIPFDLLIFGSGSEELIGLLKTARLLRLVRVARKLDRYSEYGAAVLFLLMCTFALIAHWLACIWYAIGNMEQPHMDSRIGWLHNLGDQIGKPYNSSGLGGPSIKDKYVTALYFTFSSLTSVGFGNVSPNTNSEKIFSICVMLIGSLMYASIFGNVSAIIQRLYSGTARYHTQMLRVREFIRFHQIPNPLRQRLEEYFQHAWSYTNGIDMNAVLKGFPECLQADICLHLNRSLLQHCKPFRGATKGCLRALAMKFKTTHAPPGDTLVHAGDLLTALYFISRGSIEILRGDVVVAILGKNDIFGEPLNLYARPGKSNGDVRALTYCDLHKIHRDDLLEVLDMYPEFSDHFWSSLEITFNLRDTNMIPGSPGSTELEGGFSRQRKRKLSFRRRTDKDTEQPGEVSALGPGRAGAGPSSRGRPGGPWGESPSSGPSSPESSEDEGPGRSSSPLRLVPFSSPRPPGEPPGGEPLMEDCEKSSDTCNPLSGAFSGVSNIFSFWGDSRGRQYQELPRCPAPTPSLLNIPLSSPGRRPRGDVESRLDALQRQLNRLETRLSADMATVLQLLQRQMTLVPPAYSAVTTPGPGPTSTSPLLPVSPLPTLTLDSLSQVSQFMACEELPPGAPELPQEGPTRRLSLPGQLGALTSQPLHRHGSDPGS

[2] = Fraction unbound in human plasma at 20 uM after 18 hrs by equilibrium dialysis method; type: ADME, cell-free
[3] = Solubility of the compound in 0.1 M phosphate buffer at pH 7.4 after 24 hrs by UV and MS analysis; type: physicochemical
[4] = Permeability of the compound from basolateral to apical side in human Caco2 cells; type: ADME, cell-based; details: Caco-2, read-out: permeability
Cytochrome P450 2C19 = Cytochrome P450 2C19 (Homo sapiens, UniProt P33261); assay: Inhibition of CYP2C19 (unknown origin); type: ADME; summary of the method: as §1
Chain of Cytochrome P450 2C19 (P33261 whole entry): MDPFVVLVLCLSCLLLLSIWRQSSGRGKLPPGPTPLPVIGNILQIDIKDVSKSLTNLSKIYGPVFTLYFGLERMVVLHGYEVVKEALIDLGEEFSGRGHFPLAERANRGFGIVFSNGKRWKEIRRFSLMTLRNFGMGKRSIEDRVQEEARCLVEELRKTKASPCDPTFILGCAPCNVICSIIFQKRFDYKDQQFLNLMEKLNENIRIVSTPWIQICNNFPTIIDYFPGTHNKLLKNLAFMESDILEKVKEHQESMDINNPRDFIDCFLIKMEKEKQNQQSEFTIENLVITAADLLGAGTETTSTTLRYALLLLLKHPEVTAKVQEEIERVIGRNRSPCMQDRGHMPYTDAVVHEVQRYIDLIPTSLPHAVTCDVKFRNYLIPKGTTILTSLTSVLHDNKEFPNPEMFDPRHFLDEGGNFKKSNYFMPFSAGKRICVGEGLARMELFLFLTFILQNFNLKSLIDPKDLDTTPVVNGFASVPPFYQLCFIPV

Adenosine receptor A1 = molecular target: T1, Adenosine receptor A1 (Homo sapiens, UniProt P30542); assay: Inhibition of adenosine A1 receptor (unknown origin)
T1 sequence (P30542 whole entry): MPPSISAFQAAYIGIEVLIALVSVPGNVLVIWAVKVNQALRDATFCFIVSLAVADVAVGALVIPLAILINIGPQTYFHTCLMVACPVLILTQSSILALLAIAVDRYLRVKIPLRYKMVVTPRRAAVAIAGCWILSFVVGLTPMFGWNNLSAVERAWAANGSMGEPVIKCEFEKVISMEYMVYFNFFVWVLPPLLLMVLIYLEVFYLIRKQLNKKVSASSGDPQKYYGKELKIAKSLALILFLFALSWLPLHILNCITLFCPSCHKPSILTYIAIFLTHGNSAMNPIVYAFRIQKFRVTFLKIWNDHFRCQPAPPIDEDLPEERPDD
Summary of the method: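 Secondary pharmacology panel of binding, enzyme and functional assays covering 24 molecular targets. Activity recorded as a defined Ki/IC50/EC50.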

[5] = Inhibition of Mycobacterium smegmatis recombinant DprE1 using farnesylphosphoryl-beta-D-ribofuranose as substrate assessed as conversion of amplex red to resorufin after 30 mins; design: species or system Mycolicibacterium smegmatis
Summary of the method: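 Msm DprE1 (thioredoxin-6His fusion of Msm Rv3790) at 75 nM, preincubated 30 min with 10 μM FAD. Buffer: 50 mM glycylglycine pH 8.5, 200 mM potassium glutamate, 0.002% Brij-35, 2% DMSO, 25 °C. Started with 300 μM farnesylphosphoryl-β-D-ribofuranose, 0.01 mg/mL HRP and 50 μM Amplex Red.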

[6] = system: Mycobacterium tuberculosis; assay: Antimycobacterial activity against Mycobacterium tuberculosis H37Rv after 5 days by standard microdilution method; type: functional; details: 120 h
[7] = Cytotoxicity against human A549 cells after 72 hrs by resazurin based fluorescence assay; type: cell-based; details: read-out: MIC
Summary of the method: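 Cytotoxicity read as MMIC, the MIC on the A549 cell line.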

[8] = Intrinsic clearance in human liver microsomes at 1 uM up to 30 mins by LC-MS/MS analysis; type: ADME; details: read-out: CLH
Cytochrome P450 3A4 = Cytochrome P450 3A4 (Homo sapiens, UniProt P08684); assay: Inhibition of CYP3A4 (unknown origin); type: ADME; summary of the method: as §1
Chain of Cytochrome P450 3A4 (P08684 whole entry): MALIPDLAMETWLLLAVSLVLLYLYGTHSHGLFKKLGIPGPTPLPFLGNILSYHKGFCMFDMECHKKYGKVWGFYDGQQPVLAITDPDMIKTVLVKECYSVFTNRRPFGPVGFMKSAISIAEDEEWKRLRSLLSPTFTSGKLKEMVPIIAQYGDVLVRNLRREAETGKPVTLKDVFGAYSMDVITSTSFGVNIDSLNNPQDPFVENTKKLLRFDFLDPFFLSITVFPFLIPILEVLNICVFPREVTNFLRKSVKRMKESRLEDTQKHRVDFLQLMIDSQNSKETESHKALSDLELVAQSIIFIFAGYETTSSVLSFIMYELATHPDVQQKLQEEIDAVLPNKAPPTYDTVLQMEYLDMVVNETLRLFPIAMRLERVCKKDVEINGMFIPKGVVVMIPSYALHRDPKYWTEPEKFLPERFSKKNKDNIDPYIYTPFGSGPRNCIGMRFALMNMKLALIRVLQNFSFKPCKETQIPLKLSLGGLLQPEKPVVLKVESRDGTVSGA

[9] = Intrinsic clearance in rat cryopreserved hepatocytes assessed per 10^6 cells at 1 uM up to 120 mins by LC-MS/MS analysis; type: ADME, cell-based, Hepatocyte; details: read-out: CLH
Cytochrome P450 1A2 = molecular target: T2, Cytochrome P450 1A2 (Homo sapiens, UniProt P05177); assay: Inhibition of CYP1A2 (unknown origin); type: ADME; summary of the method: as §1
T2 sequence (P05177 whole entry): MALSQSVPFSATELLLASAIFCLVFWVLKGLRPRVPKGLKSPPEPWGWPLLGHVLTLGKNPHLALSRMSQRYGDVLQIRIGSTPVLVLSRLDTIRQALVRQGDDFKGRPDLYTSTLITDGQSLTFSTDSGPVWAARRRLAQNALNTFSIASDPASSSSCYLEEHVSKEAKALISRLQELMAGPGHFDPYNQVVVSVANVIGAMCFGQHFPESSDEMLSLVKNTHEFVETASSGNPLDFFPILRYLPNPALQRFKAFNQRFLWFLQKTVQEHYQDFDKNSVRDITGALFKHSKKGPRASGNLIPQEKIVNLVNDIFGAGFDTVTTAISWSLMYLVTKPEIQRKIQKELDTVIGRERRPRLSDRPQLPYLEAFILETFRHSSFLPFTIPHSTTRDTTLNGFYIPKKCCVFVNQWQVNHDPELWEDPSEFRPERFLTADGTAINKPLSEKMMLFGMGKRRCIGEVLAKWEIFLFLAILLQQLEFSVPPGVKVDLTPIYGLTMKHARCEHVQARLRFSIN

Cytochrome P450 2C9 = Cytochrome P450 2C9 (Homo sapiens, UniProt P11712); assay: Inhibition of CYP2C9 (unknown origin); type: ADME; summary of the method: as §1
Chain of Cytochrome P450 2C9 (P11712 whole entry): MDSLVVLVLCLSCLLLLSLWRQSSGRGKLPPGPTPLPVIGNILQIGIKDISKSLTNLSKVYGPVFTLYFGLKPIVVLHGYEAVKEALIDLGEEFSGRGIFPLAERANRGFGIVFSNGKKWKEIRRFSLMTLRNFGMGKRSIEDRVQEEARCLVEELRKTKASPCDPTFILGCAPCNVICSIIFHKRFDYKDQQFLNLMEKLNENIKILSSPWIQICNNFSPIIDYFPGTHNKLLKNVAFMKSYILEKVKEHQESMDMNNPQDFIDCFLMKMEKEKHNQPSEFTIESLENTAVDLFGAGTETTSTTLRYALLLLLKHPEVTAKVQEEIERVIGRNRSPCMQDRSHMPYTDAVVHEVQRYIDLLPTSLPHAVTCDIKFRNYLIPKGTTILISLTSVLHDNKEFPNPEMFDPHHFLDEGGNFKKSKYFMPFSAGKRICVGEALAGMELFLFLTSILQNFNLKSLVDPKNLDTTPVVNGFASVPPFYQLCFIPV

[10] = Permeability of the compound from apical to basolateral side in human Caco2 cells; type: ADME, cell-based; details: Caco-2, read-out: permeability
[11] = Octanol-water partition coefficient, log D of the compound by shake-flask method; type: physicochemical
Staphylococcus aureus = assay: Antimicrobial activity against Staphylococcus aureus ARC517 at 100 uM; type: functional, organism-based
Summary of the method: (§2)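 Nonmycobacterial panel of Candida albicans, Gram-negative and Gram-positive pathogens.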

[12] = system: Mycolicibacterium smegmatis; assay: Antimicrobial activity against Mycobacterium smegmatis mc2155 at 100 uM; type: functional, organism-based; details: str. MC2 155
[13] = system: Mycobacterium tuberculosis; assay: Antimycobacterial activity against Mycobacterium tuberculosis H37Rv under hypoxic condition after 6 days by resazurin assay; type: functional
Haemophilus influenzae [14] = assay: Antimicrobial activity against Haemophilus influenzae ARC158 at 100 uM; type: functional, organism-based; summary of the method: as §2
Klebsiella pneumoniae = assay: Antimicrobial activity against Klebsiella pneumoniae ARC1865 at 100 uM; type: functional, organism-based; summary of the method: as §2
Haemophilus influenzae [15] = assay: Antimicrobial activity against Haemophilus influenzae ARC446 at 100 uM; type: functional, organism-based; summary of the method: as §2
[16] = system: Mycolicibacterium smegmatis; assay: Antimicrobial activity against Mycobacterium smegmatis ATCC 607 at 100 uM; type: functional, organism-based
Streptococcus pneumoniae = assay: Antimicrobial activity against Streptococcus pneumoniae ARC548 at 100 uM; type: functional, organism-based; summary of the method: as §2
Escherichia coli [17] = assay: Antimicrobial activity against Escherichia coli ARC523 at 100 uM; type: functional, organism-based; summary of the method: as §2
Escherichia coli [18] = assay: Antimicrobial activity against Escherichia coli ARC524 at 100 uM; type: functional, organism-based; summary of the method: as §2
Pseudomonas aeruginosa [19] = assay: Antimicrobial activity against Pseudomonas aeruginosa ARC545 at 100 uM; type: functional, organism-based; summary of the method: as §2
Candida albicans = assay: Antimicrobial activity against Candida albicans ARC527 at 100 uM; type: functional, organism-based; summary of the method: as §2
Pseudomonas aeruginosa [20] = assay: Antimicrobial activity against Pseudomonas aeruginosa ARC546 at 100 uM; type: functional, organism-based; summary of the method: as §2
[21] = Solubility of the compound in fed-state simulated intestinal fluid at pH 6.5; type: ADME
[22] = system: Mycobacterium tuberculosis; assay: Antimycobacterial activity against Mycobacterium tuberculosis over expressing TopA after 5 days by standard microdilution method; type: functional; details: 120 h
[23] = system: Mycobacterium tuberculosis; assay: Antimycobacterial activity against Mycobacterium tuberculosis over expressing DprE1 after 5 days by standard microdilution method; type: functional; details: 120 h
[24] = system: Mycobacterium tuberculosis; assay: Antimycobacterial activity against Mycobacterium tuberculosis over expressing InhA after 5 days by standard microdilution method; type: functional; details: 120 h
[25] = system: Mycobacterium tuberculosis; assay: Antimycobacterial activity against Mycobacterium tuberculosis over expressing PimA after 5 days by standard microdilution method; type: functional; details: 120 h

Work on Cn1ncc(C(=O)N2[C@@H]3CC[C@H]2C[C@@H](Nc2n[nH]c4ccc(F)cc24)C3)c1Cl yielded an INH (Cytochrome P450 2D6) greater than 30 µM, an IC50 [1] greater than 33000 nM and a fraction unbound at 18 h, 20 µM [2] of 0.08. The solubility at 24 h [3] was greater than 1000 µM, the Papp B→A [4] was 31 ×10⁻⁶ cm/s and the INH (Cytochrome P450 2C19) was greater than 30 µM. For the same compound, the IC50 (Adenosine receptor A1) was 8000 nM, the IC50 [5] was 120 nM and the MIC [6] was 6.25 µM (≈ 2.52 µg/mL). It also gave an MCC at 72 h [7] greater than 50 µM, a microsomal CLint at 1 µM [8] of 4 µL/min/mg and an INH (Cytochrome P450 3A4) greater than 30 µM. For the same compound, the hepatocyte CLint at 1 µM [9] was 9 µL/min/1e6 cells, the INH (Cytochrome P450 1A2) was greater than 30 µM and the INH (Cytochrome P450 2C9) was greater than 30 µM. For the same compound, the Papp A→B [10] was 20 ×10⁻⁶ cm/s and the logD [11] was 1.9.

With Cc1c(C(=O)N2CCC(Nc3cc(=O)[nH]c4ccccc34)CC2)cnn1C the Activity (Staphylococcus aureus) was “inactive”, the Activity [12] was “inactive” and the Activity [13] was “inactive”. For the same compound, the Activity (Haemophilus influenzae [14]) was “inactive”, the Activity (Klebsiella pneumoniae) was “inactive” and the Activity (Haemophilus influenzae [15]) was “inactive”. For the same compound, the Activity [16] was “inactive”, the Activity (Streptococcus pneumoniae) was “inactive” and the IC50 [5] was 210 nM. The Activity (Escherichia coli [17]) was “inactive”, the Activity (Escherichia coli [18]) was “inactive” and the MIC [6] was 6.2 µM (≈ 2.27 µg/mL). For the same compound, the Activity (Pseudomonas aeruginosa [19]) was “inactive”, the Activity (Candida albicans) was “inactive” and the Activity (Pseudomonas aeruginosa [20]) was “inactive”.

Compound Cn1ncc(C(=O)N2[C@@H]3CC[C@H]2C[C@@H](Nc2cc(=O)n(C)c4ncccc24)C3)c1Cl has an INH (Cytochrome P450 2D6) greater than 30 µM, an IC50 [1] greater than 33000 nM and a fraction unbound at 18 h, 20 µM [2] of 0.01. For the same compound, the solubility at 24 h [3] was 20 µM (≈ 8.54 µg/mL), the solubility [21] was 100 µM (≈ 42.7 µg/mL) and the Papp B→A [4] was 36 ×10⁻⁶ cm/s. The INH (Cytochrome P450 2C19) was greater than 30 µM, the IC50 [5] was 26 nM and the MIC [6] was 0.25 µM (≈ 0.107 µg/mL). The MCC at 72 h [7] was greater than 50 µM, the microsomal CLint at 1 µM [8] was 37 µL/min/mg and the INH (Cytochrome P450 3A4) was greater than 30 µM. It also gave a hepatocyte CLint at 1 µM [9] of 3 µL/min/1e6 cells, an INH (Cytochrome P450 1A2) greater than 30 µM and an INH (Cytochrome P450 2C9) greater than 30 µM. It also gave a Papp A→B [10] of 1 ×10⁻⁶ cm/s and a logD [11] of 1.8.

Work on NNC(=O)c1ccncc1 [ISONIAZID] yielded an MIC [22] of 0.45 µM (≈ 0.0617 µg/mL), an MIC [23] of 0.22 µM (≈ 0.0302 µg/mL) and an MIC [6] of 0.45 µM (≈ 0.0617 µg/mL). It also gave an MIC [24] greater than 7.25 µM and an MIC [25] of 0.22 µM (≈ 0.0302 µg/mL).

In the case of Cc1onc(C(=O)N2[C@@H]3CC[C@H]2C[C@@H](Nc2cc(=O)n(C)c4nccnc24)C3)c1C, the INH (Cytochrome P450 2D6) is reported as greater than 30 µM, the IC50 [1] is reported as greater than 33000 nM and the fraction unbound at 18 h, 20 µM [2] is reported as 0.05. For the same compound, the solubility at 24 h [3] was 132 µM (≈ 53.9 µg/mL), the solubility [21] was 307 µM (≈ 125 µg/mL) and the Papp B→A [4] was 21 ×10⁻⁶ cm/s. For the same compound, the INH (Cytochrome P450 2C19) was greater than 30 µM, the IC50 [5] was 183 nM and the MIC [6] was 6.2 µM (≈ 2.53 µg/mL). It also gave an MCC at 72 h [7] greater than 50 µM, a microsomal CLint at 1 µM [8] of 100 µL/min/mg and an INH (Cytochrome P450 3A4) greater than 30 µM. For the same compound, the hepatocyte CLint at 1 µM [9] was 20 µL/min/1e6 cells, the INH (Cytochrome P450 1A2) was greater than 30 µM and the INH (Cytochrome P450 2C9) was greater than 30 µM. The Papp A→B [10] was 33 ×10⁻⁶ cm/s and the logD [11] was 1.8.

In the case of COc1c(N2C[C@@H]3CCCN[C@@H]3C2)c(F)cc2c(=O)c(C(=O)O)cn(C3CC3)c12 [MOXIFLOXACIN], the MIC [22] is reported as 0.31 µM (≈ 0.124 µg/mL), the MIC [23] is reported as 0.08 µM (≈ 0.0321 µg/mL) and the MIC [24] is reported as 0.16 µM (≈ 0.0642 µg/mL).

In the case of Cn1ncc(C(=O)N2CCC(Nc3cc(=O)[nH]c4c(F)cccc34)CC2)c1Cl, the Activity (Staphylococcus aureus) is reported as “inactive”, the Activity [12] is reported as “inactive” and the Activity [13] is reported as “inactive”. For the same compound, the Activity (Haemophilus influenzae [14]) was “inactive”, the Activity (Klebsiella pneumoniae) was “inactive” and the Activity (Haemophilus influenzae [15]) was “inactive”. For the same compound, the Activity [16] was “inactive”, the Activity (Streptococcus pneumoniae) was “inactive” and the IC50 [5] was 11 nM. The Activity (Escherichia coli [17]) was “inactive”, the Activity (Escherichia coli [18]) was “inactive” and the MIC [6] was 3.1 µM (≈ 1.25 µg/mL). The Activity (Pseudomonas aeruginosa [19]) was “inactive”, the Activity (Candida albicans) was “inactive” and the Activity (Pseudomonas aeruginosa [20]) was “inactive”.
